Test [1] addresses T1, Glucocorticoid receptor (Homo sapiens, UniProt P04150).
T1 sequence (P04150 whole entry): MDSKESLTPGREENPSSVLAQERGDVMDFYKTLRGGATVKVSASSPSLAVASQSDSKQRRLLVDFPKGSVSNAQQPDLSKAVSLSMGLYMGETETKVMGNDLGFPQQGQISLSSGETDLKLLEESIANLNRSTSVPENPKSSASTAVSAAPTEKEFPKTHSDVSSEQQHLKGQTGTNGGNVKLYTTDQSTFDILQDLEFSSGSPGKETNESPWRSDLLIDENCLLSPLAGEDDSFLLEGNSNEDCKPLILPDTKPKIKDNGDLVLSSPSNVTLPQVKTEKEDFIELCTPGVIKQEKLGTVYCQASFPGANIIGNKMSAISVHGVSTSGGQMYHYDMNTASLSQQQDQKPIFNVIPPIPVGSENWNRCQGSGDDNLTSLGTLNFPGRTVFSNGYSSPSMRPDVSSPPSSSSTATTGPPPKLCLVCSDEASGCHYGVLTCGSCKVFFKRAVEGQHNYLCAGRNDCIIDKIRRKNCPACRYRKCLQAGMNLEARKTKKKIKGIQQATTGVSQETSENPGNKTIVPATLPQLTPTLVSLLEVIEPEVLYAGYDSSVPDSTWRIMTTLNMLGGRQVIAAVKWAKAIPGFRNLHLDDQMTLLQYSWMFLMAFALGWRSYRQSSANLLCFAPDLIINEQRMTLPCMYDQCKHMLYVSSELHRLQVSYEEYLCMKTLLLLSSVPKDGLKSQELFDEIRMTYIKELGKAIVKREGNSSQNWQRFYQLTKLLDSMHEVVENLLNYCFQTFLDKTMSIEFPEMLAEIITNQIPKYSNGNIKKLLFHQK
As to the kind of experiment: Effect on human Glucocorticoid receptor (GR) in a whole cell assay to measure functional cellular GR-antagonism (GRAF).

In test [2] the target is T1, Glucocorticoid receptor. As to the kind of experiment: Displacement of [3H]dexamethasone from human Glucocorticoid receptor (GR); Value ranges from 26-67 nM. An outline of the steps:
(§1)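 Binding to human GR; IC50 reported as the geometric mean of two experiments (three for some values), each run in duplicate, with the range of the experiments given.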

Test [3] concerns the target T1, Glucocorticoid receptor. As to the kind of experiment: Displacement of [3H]dexamethasone from human Glucocorticoid receptor (GR); Value ranges from 150-220 nM. An outline of the steps: as §1
The target of test [4] is T1, Glucocorticoid receptor. As to the kind of experiment: Displacement of [3H]dexamethasone from human Glucocorticoid receptor (GR); Value ranges from 681-974 nM. An outline of the steps:
as §1

Test [5] has as its target T1, Glucocorticoid receptor. The experiment in a line: Displacement of [3H]dexamethasone from human Glucocorticoid receptor (GR); Value ranges from 39-94 nM.
Test [6] deals with T1, Glucocorticoid receptor. The experiment in a line: Displacement of [3H]dexamethasone from human Glucocorticoid receptor (GR); Value ranges from 949-1169 nM. An outline of the steps: as §1
A further test has as its target T2, Androgen receptor (Homo sapiens, UniProt P10275).
T2 sequence (P10275 whole entry): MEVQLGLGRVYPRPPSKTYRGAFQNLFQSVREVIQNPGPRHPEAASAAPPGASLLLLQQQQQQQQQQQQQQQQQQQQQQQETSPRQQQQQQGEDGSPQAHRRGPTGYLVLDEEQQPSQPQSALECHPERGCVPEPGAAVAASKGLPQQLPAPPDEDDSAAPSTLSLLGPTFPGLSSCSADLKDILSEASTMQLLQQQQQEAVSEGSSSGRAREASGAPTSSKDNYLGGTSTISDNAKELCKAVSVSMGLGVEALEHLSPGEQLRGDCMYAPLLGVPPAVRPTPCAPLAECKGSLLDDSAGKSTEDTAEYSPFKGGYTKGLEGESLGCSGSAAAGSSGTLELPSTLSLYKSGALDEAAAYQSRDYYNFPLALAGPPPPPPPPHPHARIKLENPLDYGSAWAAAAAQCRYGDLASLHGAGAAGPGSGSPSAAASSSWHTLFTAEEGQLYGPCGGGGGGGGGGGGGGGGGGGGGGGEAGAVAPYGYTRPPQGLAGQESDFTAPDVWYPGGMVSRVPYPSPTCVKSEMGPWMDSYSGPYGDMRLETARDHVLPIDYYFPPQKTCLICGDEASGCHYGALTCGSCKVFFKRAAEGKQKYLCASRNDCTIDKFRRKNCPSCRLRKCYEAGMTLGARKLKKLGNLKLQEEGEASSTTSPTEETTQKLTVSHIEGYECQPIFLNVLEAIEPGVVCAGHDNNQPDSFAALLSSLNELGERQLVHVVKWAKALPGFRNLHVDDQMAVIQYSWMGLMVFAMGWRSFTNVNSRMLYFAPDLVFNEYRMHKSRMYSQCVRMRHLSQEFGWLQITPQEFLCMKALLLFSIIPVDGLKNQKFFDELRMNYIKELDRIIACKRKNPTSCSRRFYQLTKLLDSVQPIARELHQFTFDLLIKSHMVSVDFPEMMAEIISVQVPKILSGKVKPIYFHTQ
As to the kind of experiment: Displacement of [3H]mibolerone from human Androgen receptor.

The target of the next test is T3, Estrogen receptor (Homo sapiens, UniProt P03372).
T3 sequence (P03372 whole entry): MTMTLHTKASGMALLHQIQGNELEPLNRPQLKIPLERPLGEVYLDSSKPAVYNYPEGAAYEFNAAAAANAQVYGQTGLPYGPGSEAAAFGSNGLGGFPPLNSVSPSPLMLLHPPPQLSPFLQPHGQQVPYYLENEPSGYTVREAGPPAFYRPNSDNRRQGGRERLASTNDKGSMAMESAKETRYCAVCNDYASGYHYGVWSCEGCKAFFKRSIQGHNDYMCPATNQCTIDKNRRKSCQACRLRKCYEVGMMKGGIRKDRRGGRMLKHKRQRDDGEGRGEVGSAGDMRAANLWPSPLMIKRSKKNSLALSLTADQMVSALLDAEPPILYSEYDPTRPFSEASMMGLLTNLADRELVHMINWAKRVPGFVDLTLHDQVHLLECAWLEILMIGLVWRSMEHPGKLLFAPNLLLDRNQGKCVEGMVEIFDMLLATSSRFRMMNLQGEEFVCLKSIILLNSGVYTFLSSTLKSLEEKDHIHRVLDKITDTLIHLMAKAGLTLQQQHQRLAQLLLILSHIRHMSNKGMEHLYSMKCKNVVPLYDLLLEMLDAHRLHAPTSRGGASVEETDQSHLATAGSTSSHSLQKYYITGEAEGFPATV
As to the kind of experiment: Displacement of [3H]estradiol from human estrogen receptor alpha. An outline of the steps:
(§2)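 Human steroid receptor (PR, MR, AR, ERα) binding measured by radioligand displacement, with IC50s determined in duplicate. Values without a range come from a single experiment, and values with a range are geometric means of repeat experiments.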

The target of test [7] is T1, Glucocorticoid receptor. The experiment in a line: Displacement of [3H]dexamethasone from human Glucocorticoid receptor (GR); Value ranges from 2-2 nM.
Test [8] concerns the target T4, Mineralocorticoid receptor (Homo sapiens, UniProt P08235).
T4 sequence (P08235 whole entry): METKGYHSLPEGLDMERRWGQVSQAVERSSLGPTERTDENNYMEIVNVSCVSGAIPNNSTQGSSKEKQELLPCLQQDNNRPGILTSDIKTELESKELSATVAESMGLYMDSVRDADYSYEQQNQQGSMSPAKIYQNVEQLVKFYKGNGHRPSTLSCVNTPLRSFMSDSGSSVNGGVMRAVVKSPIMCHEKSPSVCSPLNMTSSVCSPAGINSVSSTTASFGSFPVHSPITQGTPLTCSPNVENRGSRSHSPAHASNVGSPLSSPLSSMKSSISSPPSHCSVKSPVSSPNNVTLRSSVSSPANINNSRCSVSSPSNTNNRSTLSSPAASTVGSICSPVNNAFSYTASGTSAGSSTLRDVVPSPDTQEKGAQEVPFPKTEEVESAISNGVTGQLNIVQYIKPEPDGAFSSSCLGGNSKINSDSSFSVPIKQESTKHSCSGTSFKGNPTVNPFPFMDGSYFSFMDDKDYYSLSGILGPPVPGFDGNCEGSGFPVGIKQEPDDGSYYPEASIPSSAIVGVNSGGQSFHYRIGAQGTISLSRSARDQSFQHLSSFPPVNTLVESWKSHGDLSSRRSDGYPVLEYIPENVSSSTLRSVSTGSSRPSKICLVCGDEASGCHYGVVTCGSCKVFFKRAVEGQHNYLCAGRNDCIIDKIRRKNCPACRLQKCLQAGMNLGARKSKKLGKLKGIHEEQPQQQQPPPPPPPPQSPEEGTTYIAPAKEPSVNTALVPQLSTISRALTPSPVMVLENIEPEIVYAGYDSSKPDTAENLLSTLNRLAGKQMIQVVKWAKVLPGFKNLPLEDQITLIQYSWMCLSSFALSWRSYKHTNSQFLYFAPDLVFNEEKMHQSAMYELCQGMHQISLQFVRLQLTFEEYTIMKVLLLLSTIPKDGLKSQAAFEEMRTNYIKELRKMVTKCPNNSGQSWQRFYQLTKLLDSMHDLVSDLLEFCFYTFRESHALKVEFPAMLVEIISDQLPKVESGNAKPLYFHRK
As to the kind of experiment: Displacement of [3H]aldosterone from human Mineralocorticoid receptor. An outline of the steps: as §2

Test [9] has as its target T1, Glucocorticoid receptor. As to the kind of experiment: Displacement of [3H]dexamethasone from human Glucocorticoid receptor (GR); Value ranges from 379-840 nM. An outline of the steps:
as §1

The target in test [10] is T1, Glucocorticoid receptor. The experiment in a line: Displacement of [3H]dexamethasone from human Glucocorticoid receptor (GR); Value ranges from 215-217 nM. An outline of the steps:
as §1

The target of test [11] is T1, Glucocorticoid receptor.
In test [12] the target is T1, Glucocorticoid receptor. The experiment in a line: Displacement of [3H]dexamethasone from human Glucocorticoid receptor (GR); Value ranges from 3-3 nM.
Test [13] concerns the target T1, Glucocorticoid receptor. The experiment in a line: Displacement of [3H]dexamethasone from human Glucocorticoid receptor (GR); Value ranges from 44-53 nM.

Each structure is given as a SMILES string.

Turning to `COc1cccc2c1-c1ccc(NS(=O)(=O)N(C)C)cc1C(c1ccccc1)O2` (stereo unspecified), the results for the IC50 at Glucocorticoid receptor [1] and at Glucocorticoid receptor [2] were 0.121 µM and 0.041 µM, respectively.

In turn, `CS(=O)(=O)Nc1ccc2c(c1)C(c1ccccc1)Oc1cccc(CO)c1-2` (stereo unspecified) returned an IC50 at Glucocorticoid receptor [3] of 0.18 µM.

`COc1ccccc1C1Oc2cccc(OC)c2-c2ccc(NS(C)(=O)=O)cc21` (stereo unspecified): the 50% inhibitory concentration (IC50) was 0.812 µM on Glucocorticoid receptor [4] and 0.665 µM against Glucocorticoid receptor [1].

For the molecule `CCOC(=O)c1ccc(C2Oc3cccc(OC)c3-c3ccc(NS(C)(=O)=O)cc32)cc1` (stereo unspecified), the IC50 at Glucocorticoid receptor [5] is 0.061 µM; at Glucocorticoid receptor [1] it was 0.388 µM.

Regarding `COc1cccc2c1-c1ccc(N(C)S(C)(=O)=O)cc1C(c1ccccc1)O2` (stereo unspecified), the IC50 at Glucocorticoid receptor [6] is 1.05 µM; against Glucocorticoid receptor [1], 0.21 µM.

For `CS(=O)(=O)Nc1ccc2c(c1)C(c1ccccc1)Oc1cccc(OC(F)F)c1-2` (stereo unspecified), the half-maximal inhibitory concentration (IC50) on Androgen receptor is 8.73 µM; at Estrogen receptor, greater than 10 µM; against Glucocorticoid receptor [1], 0.057 µM; at Glucocorticoid receptor [7], 0.002 µM; in test [8], 0.162 µM.

As for `CCNc1ccc2c(c1)C(c1ccccc1)Oc1cccc(OC)c1-2` (stereo unspecified), the values for the concentration for half-maximal inhibition (IC50) at Glucocorticoid receptor [9] and against Glucocorticoid receptor [1] were 0.564 µM and 0.382 µM, respectively.

`COc1cccc2c1-c1ccc(NS(C)(=O)=O)cc1C(c1cccc(O)c1)O2` (stereo unspecified) had a half-inhibitory concentration (IC50) at Glucocorticoid receptor [10] of 0.216 µM.

Regarding `COc1cccc2c1-c1ccc(NS(=O)(=O)c3cccs3)cc1C(c1ccccc1)O2` (stereo unspecified), the half-inhibitory concentration (IC50) against Glucocorticoid receptor [1] worked out at 0.093 µM; against Glucocorticoid receptor [11], 0.018 µM.

Regarding `COc1cccc2c1-c1ccc(NS(C)(=O)=O)cc1C(c1cccc(Cl)c1)O2` (stereo unspecified), the half-maximal inhibitory concentration (IC50) at Androgen receptor was greater than 10 µM; on Estrogen receptor, greater than 10 µM; at Glucocorticoid receptor [1], 0.147 µM; at Glucocorticoid receptor [12] it was 0.003 µM; in test [8], 2.15 µM.

For `COc1cccc2c1-c1ccc(NS(C)(=O)=O)cc1C(c1cccc(Oc3ccccc3)c1)O2` (stereo unspecified), the 50% inhibitory concentration (IC50) at Glucocorticoid receptor [13] stood at 0.048 µM; against Glucocorticoid receptor [1], 0.434 µM.

These data come from ChEMBL document CHEMBL1147539, “Synthesis and biological evaluation of novel, selective, nonsteroidal glucocorticoid receptor antagonists” (Bioorg Med Chem Lett, 2004).
